Measured values taken from PubChem BioAssay AID588556 (Sanford-Burnham Center for Chemical Genomics, 2011).
Activity calls are given as the source filed them.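 The calls were made as follows: active = IC50 at or below 20 µM in the 24 hour cytotoxicity test; inactive = the rest.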

The compounds below were run on CHO-CHOP cells viability, ATPLite luminescence, 24 h (assay: cytotoxicity in CHO-CHOP reporter cells, SAR follow-up, cytotoxicity control for UPR apoptotic arm activator project, cell-based, 24 h exposure, ATPLite luminescence (AID 588556)).
Outline: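 Test system: CHO-CHOP cells. Quantity: 500 cells/well. Buffer or medium: F12 medium with 10% fetal bovine serum. Dosing: dose series, DMSO ≤1% final. Timing: 16-18 h cell pre-culture, 24 h compound treatment, 37 °C. Measured by: ATP-dependent luminescence with ATPLite 1-Step reagent. Controls: tunicamycin 10 µg/mL final as positive control, DMSO alone as negative.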

Structure (SMILES) | IC50
O=C(Nc1nc2ccc(F)c(F)c2s1)c1ccccn1 | 1.42 µM
O=C(Nc1ccc(S(=O)(=O)N2CCC(Cl)CC2)cc1)c1ccc([N+](=O)[O-])o1 | 66.8 µM (inactive)
O=C(Nc1nc2c(F)c(F)ccc2s1)c1ccccn1 | 1.68 µM
O=C(Nc1ccc(S(=O)(=O)N2CCC(O)CC2)cc1)c1ccc([N+](=O)[O-])o1 | 45.9 µM (inactive)
O=C(Nc1nc2c(F)cccc2s1)c1ccccn1 | 1.58 µM
CC1(C)CCN(S(=O)(=O)c2ccc(NC(=O)c3ccc([N+](=O)[O-])o3)cc2)CC1 | 12.6 µM
O=C(Nc1nc2cc(F)c(F)cc2s1)c1ccccn1 | 2.66 µM
CC1CCN(S(=O)(=O)c2ccc(NC(=O)c3ccc([N+](=O)[O-])o3)cc2)CC1 | > 80 µM (inactive)
O=C(Nc1nc2c(F)ccc(F)c2s1)c1ccccn1 | 1.67 µM
O=C(Nc1ccc(S(=O)(=O)N2CCCCC2)cc1)c1ccc([N+](=O)[O-])o1 | > 80 µM (inactive)
O=C(Nc1nc2cccc(F)c2s1)c1ccccn1 | 2.35 µM
O=C(Nc1ccc(S(=O)(=O)N2CCC(F)CC2)cc1)c1ccc([N+](=O)[O-])o1 | 32.6 µM (inactive)
O=C(Nc1ccc(S(=O)(=O)c2ccccc2)cc1)c1ccc([N+](=O)[O-])o1 | 40.4 µM (inactive)
O=C(Nc1ccc(S(=O)(=O)N2CCOCC2)cc1)c1ccc([N+](=O)[O-])o1 | 53.5 µM (inactive)
O=C(Nc1nc2ccc(Cl)cc2s1)c1ccccn1 | 1.23 µM
CC(C)(C)C1CCN(S(=O)(=O)c2ccc(NC(=O)c3ccc([N+](=O)[O-])o3)cc2)CC1 | 2.42 µM
O=C(Nc1nc2ccc(F)cc2s1)c1ccccn1 | 1.93 µM
CC1CN(S(=O)(=O)c2ccc(NC(=O)c3ccc([N+](=O)[O-])o3)cc2)CC(C)O1 (stereo not given) | 51.4 µM (inactive)
O=C(Nc1nc2ccc(C(F)(F)F)cc2s1)c1ccccn1 | 1.22 µM
O=C(Nc1ccc(S(=O)(=O)N2CCNCC2)cc1)c1ccc([N+](=O)[O-])o1 | > 80 µM (inactive)
O=C(Nc1ccc(S(=O)(=O)N2CCC3(CCCCC3)CC2)cc1)c1ccc([N+](=O)[O-])o1 | 1.16 µM
Cc1cc(C)c2nc(NC(=O)c3ccccn3)sc2c1 | 5.31 µM
O=C(Nc1ccc(S(=O)(=O)N2CCOCC2)cc1)c1ccc([N+](=O)[O-])s1 | > 80 µM (inactive)
O=C(Nc1nc2cc(F)ccc2s1)c1ccccn1 | 1.57 µM
O=C(Nc1nc2c(F)cc(F)cc2s1)c1ccccn1 | 1.4 µM
O=C(Nc1nc2cc(F)cc(F)c2s1)c1ccccn1 | 1.83 µM
O=C(Nc1ccc(S(=O)(=O)C2CCOCC2)cc1)c1ccc([N+](=O)[O-])o1 | 66.3 µM (inactive)
O=C(Nc1nc2c(Cl)cc(Cl)cc2s1)c1ccccn1 | 13.3 µM
O=C(Nc1ccc(S(=O)(=O)C2CCCCC2)cc1)c1ccc([N+](=O)[O-])o1 | 26.7 µM (inactive)
O=C(Nc1ccc(S(=O)(=O)N2CCCC2)cc1)c1ccc([N+](=O)[O-])o1 | 25 µM (inactive)
